Measured values taken from ChEMBL document CHEMBL5608190, “Dehydroabietylamine-substituted trifluorobenzene sulfonamide rhodamine B hybrids as anticancer agents overcoming drug resistance” (Eur J Med Chem, 2024).

Tests used:
HT-29 = experiment: Cytotoxicity against human HT-29 cells incubated for 72 hrs by SRB assay; type: functional, cell-based; details: HT-29, 72 h
How it was run: (§1)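 Cells plated in 96-well format and left 24 h, then exposed to serial dilutions of compound for 72 h; growth read by sulforhodamine B staining. Media held 10 % fetal bovine serum and 1 % penicillin-streptomycin. IC50 taken from dose-response curves, means of 2 independent experiments.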

[1] = Cytotoxicity against human CCD-18Co cells incubated for 72 hrs by SRB assay; type: toxicity, cell-based; how it was run: as §1
[2] = Cytotoxicity against human A2780cis cells incubated for 72 hrs by SRB assay; type: functional, cell-based; how it was run: as §1
A549 = experiment: Cytotoxicity against human A549 cells incubated for 72 hrs by SRB assay; type: functional, cell-based; details: A549, 72 h; how it was run: as §1
MCF7 = experiment: Cytotoxicity against human MCF7 cells incubated for 72 hrs by SRB assay; type: functional, cell-based; details: MCF7, 72 h
How it was run: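 Cells plated in 96-well format and left 24 h, then exposed to serial dilutions of compound for 72 h; growth read by sulforhodamine B staining. Media held 10 % fetal bovine serum and 1 % penicillin-streptomycin.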

[3] = Selectivity index, ratio of IC50 for human CCD-18Co cells to IC50 for human A2780cis cells
How it was run: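 Selectivity index calculated as the ratio of the 72 h SRB IC50 in non-malignant CCD18Co fibroblasts to that in A2780cis.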

[4] = Drug accumulation in human HT-29 cells at 500 nM incubated for 30 mins by fluorescence based analysis; type: ADME, cell-based; details: ht-29, 0.5 h, 0.5 µM
How it was run: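 Live-cell imaging in HT29 cells seeded at 20.000 per well and grown 48 h, then switched to phenol-red-free RPMI 1640. Co-treated with compound at 500 nM, HypoxySense 680 (1:2000, CAIX probe) and Hoechst 33342 nuclear stain. Imaged after 30 min by fluorescence microscopy at Ex/Em 385/425 nm (Hoechst), 555/592 nm (compounds) and 630/681 nm (HypoxySense).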

A2780 = experiment: Cytotoxicity against human A2780 cells incubated for 72 hrs by SRB assay; type: functional, cell-based; details: A2780, 72 h; how it was run: as §1
[5] = Resistance index, ratio of IC50 for human A2780cis cells to IC50 for human A2780cis cells; type: functional; details: in the assay text read “to IC50 for human A2780 cells” for “to IC50 for human A2780cis cells”
How it was run: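 Resistance index calculated as the ratio of the 72 h SRB IC50 in A2780cis to that in parental A2780.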

| Drug uptake [4] | Compound | IC50 (HT-29) | IC50 at 72 h [1] | IC50 [2] | IC50 (A549) | IC50 (MCF7) | Ratio IC50 [3] | IC50 (A2780) | Ratio IC50 [5] |
| --- | --- | --- | --- | --- | --- | --- | --- | --- | --- |
|  | COc1cccc2c1C(=O)c1c(O)c3c(c(O)c1C2=O)C[C@@](O)(C(=O)CO)C[C@@H]3O[C@H]1C[C@H](N)[C@H](O)[C@H](C)O1 [DOXORUBICIN] | 86 nM | 269 nM | 99 nM | 23 nM |  |  |  |  |
| Active | CCN(CC)c1ccc2c(-c3ccccc3C(=O)N3CCN(C(=O)c4ccc(CCSc5c(F)c(F)c(S(N)(=O)=O)c(NC[C@]6(C)CCC[C@]7(C)c8ccc(C(C)C)cc8CC[C@@H]67)c5F)cc4)CC3)c3ccc(=[N+](CC)CC)cc-3oc2c1.[Cl-] | 530 nM | 1020 nM | 460 nM | 710 nM | 410 nM | 2.22 | 380 nM | 1.21 |
| Active | CCN(CC)c1ccc2c(-c3ccccc3C(=O)N3CCN(C(=O)c4ccc(CCSc5c(F)c(F)c(S(N)(=O)=O)c(NC6CCCCCCCCCCC6)c5F)cc4)CC3)c3ccc(=[N+](CC)CC)cc-3oc2c1.[Cl-] | 320 nM | 550 nM | 450 nM | 590 nM | 260 nM | 1.22 | 240 nM | 1.87 |
